{
  "source": "ChEMBL document CHEMBL1145518",
  "about": "“Potent immune-modulating and anticancer effects of NKT cell stimulatory glycolipids” (2007)",
  "key": {"[1]": {"experiment": "Induction of IFN-gamma secretion in human CD161+ CD3+ NKT cells at 10 ug/ml after 18 hrs relative to basal level", "assay_type": "functional", "how_it_was_run": "(§1)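 Human Vα24i NKT cell lines were expanded for 10 days on irradiated (3,000 rad) autologous immature DCs with 10 units/ml IL-2. The cells (1 × 10^5) were cocultured with 5 × 10^4 irradiated immature CD14+ DCs plus glycolipid at 10 μg/ml. Supernatants were collected at 18 h and read on a 22-plex Luminex bead panel. Triplicates, mean ± SD.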"}, "[2]": {"experiment": "Induction of IL13 secretion in human CD161+ CD3+ NKT cells at 10 ug/ml after 18 hrs relative to basal level", "assay_type": "functional", "how_it_was_run": "as §1"}, "[3]": {"experiment": "Induction of IL2 secretion in human CD161+ CD3+ NKT cells at 10 ug/ml after 18 hrs relative to basal level", "assay_type": "functional", "how_it_was_run": "as §1"}, "[4]": {"experiment": "Induction of RANTES secretion in human CD161+ CD3+ NKT cells at 10 ug/ml after 18 hrs relative to basal level", "assay_type": "functional", "how_it_was_run": "as §1"}, "[5]": {"experiment": "Induction of IL6 secretion in human CD161+ CD3+ NKT cells at 10 ug/ml after 18 hrs relative to basal level", "assay_type": "functional", "how_it_was_run": "as §1"}, "[6]": {"experiment": "Induction of IL12p40 secretion in human CD161+ CD3+ NKT cells at 10 ug/ml after 18 hrs relative to basal level", "assay_type": "functional", "how_it_was_run": "as §1"}, "[7]": {"experiment": "Induction of MCP1 secretion in human CD161+ CD3+ NKT cells at 10 ug/ml after 18 hrs relative to basal level", "assay_type": "functional", "how_it_was_run": "as §1"}, "[8]": {"experiment": "Induction of TNFalpha secretion in human CD161+ CD3+ NKT cells at 10 ug/ml after 18 hrs relative to basal level", "assay_type": "functional", "how_it_was_run": "as §1"}, "[9]": {"experiment": "Induction of GM-CSF secretion in human CD161+ CD3+ NKT cells at 10 ug/ml after 18 hrs relative to basal level", "assay_type": "functional", "how_it_was_run": "as §1"}, "[10]": {"experiment": "Induction of IL4 secretion in human CD161+ CD3+ NKT cells at 10 ug/ml after 18 hrs relative to basal level", "assay_type": "functional", "how_it_was_run": "as §1"}, "[11]": {"experiment": "Induction of IL3 secretion in human CD161+ CD3+ NKT cells at 10 ug/ml after 18 hrs relative to basal level", "assay_type": "functional", "how_it_was_run": "as §1"}, "[12]": {"experiment": "Induction of IL12p70 secretion in human CD161+ CD3+ NKT cells at 10 ug/ml after 18 hrs relative to basal level", "assay_type": "functional", "how_it_was_run": "as §1"}, "[13]": {"experiment": "Induction of IL10 secretion in human CD161+ CD3+ NKT cells at 10 ug/ml after 18 hrs relative to basal level", "assay_type": "functional", "how_it_was_run": "as §1"}, "[14]": {"experiment": "Induction of IL15 secretion in human CD161+ CD3+ NKT cells at 10 ug/ml after 18 hrs relative to basal level", "assay_type": "functional", "how_it_was_run": "as §1"}, "[15]": {"experiment": "Induction of MIPalpha secretion in human CD161+ CD3+ NKT cells at 10 ug/ml after 18 hrs relative to basal level", "assay_type": "functional", "how_it_was_run": "as §1"}, "[16]": {"experiment": "Induction of IL8 secretion in human CD161+ CD3+ NKT cells at 10 ug/ml after 18 hrs relative to basal level", "assay_type": "functional", "how_it_was_run": "as §1"}, "[17]": {"tested_on": "TC1", "experiment": "Antitumor activity in TC1 cells xenografted C57BL/6 mouse assessed as suppression of tumor growth at 2 ug, iv", "assay_type": "functional, cell-based", "how_it_was_run": "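C57BL/6 mice (n = 5/group) were inoculated i.v. with TC-1 lung cancer cells. They were then treated i.v. with 2 μg glycolipid per mouse, or 100 μl of 1% DMSO, twice weekly for 4 weeks. Kaplan–Meier survival and body weight were followed, with tumor-free mice as an additional control.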"}, "[18]": {"tested_on": "NKT", "experiment": "Stimulation of cell expansion of human invariant CD161+/ Valpha24+/ CD56+/ CD3+ NKT cells by flow cytometry method", "assay_type": "functional, cell-based", "how_it_was_run": "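CD56+ NK/NKT mixtures (2 × 10^6) were isolated from human leukopaks with anti-CD56 microbeads. They were cocultured with 4 × 10^5 autologous immature CD14+ DCs pulsed with glycolipid at 3 μg/ml, or with 0.3% DMSO, on day 2 for 18 h. Suspension cells were then transferred and kept in 100 units/ml IL-2 with fresh medium every 3 days. On day 9, CD161+/Vα24TCR+ cells were gated by flow cytometry and total Vα24i NKT cells counted. Triplicates, mean ± SD.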"}, "[19]": {"tested_on": "Mus musculus", "experiment": "Activation of B cells in BALB/c mouse at 2 ug, iv after 72 hrs by flow cytometry", "assay_type": "functional, organism-based"}},
  "note": "The source made the active and inactive calls. The rule behind the calls is not given here.",
  "data": [
    {"smiles": "CCCCCCCCCCCCCCCCCCCCCCCCCC(=O)N[C@@H](CS[C@H]1O[C@H](CO)[C@H](O)[C@H](O)[C@H]1O)[C@H](O)[C@H](O)CCCCCCCCCCCCCC", "values": [
      {"measurement": "Activity", "setting": "[1]", "value": 1.3},
      {"measurement": "Activity", "setting": "[2]", "value": 1.6},
      {"measurement": "Activity", "setting": "[3]", "value": 1.2},
      {"measurement": "Activity", "setting": "[4]", "value": 1.5},
      {"measurement": "Activity", "setting": "[5]", "value": 1.5},
      {"measurement": "Activity", "setting": "[6]", "value": 1.7},
      {"measurement": "Activity", "setting": "[7]", "value": 1.4},
      {"measurement": "Activity", "setting": "[8]", "value": 2.5},
      {"measurement": "Activity", "setting": "[9]", "value": 1.6},
      {"measurement": "Activity", "setting": "[10]", "value": 2.1},
      {"measurement": "Activity", "setting": "[11]", "value": 1.1},
      {"measurement": "Activity", "setting": "[12]", "value": 1},
      {"measurement": "Activity", "setting": "[13]", "value": 0.6},
      {"measurement": "Activity", "setting": "[14]", "value": 1.8},
      {"measurement": "Activity", "setting": "[15]", "value": 1.5},
      {"measurement": "Activity", "setting": "[16]", "value": 1.9}
    ]},
    {"smiles": "CCCCCCCCCCCCCC[C@@H](O)[C@@H](O)[C@H](CO[C@H]1O[C@H](CO)[C@H](O)[C@H](O)[C@H]1O)NC(=O)CCCCCc1ccccc1", "values": [
      {"measurement": "Activity", "setting": "[1]", "value": 4.6},
      {"measurement": "Activity", "setting": "[2]", "value": 2.6},
      {"measurement": "Activity", "setting": "[17]", "value": "Active"},
      {"measurement": "Activity", "setting": "[3]", "value": 5.9},
      {"measurement": "Activity", "setting": "[4]", "value": 1.8},
      {"measurement": "Activity", "setting": "[5]", "value": 2.7},
      {"measurement": "Activity", "setting": "[6]", "value": 2.4},
      {"measurement": "Activity", "setting": "[7]", "value": 1.3},
      {"measurement": "Activity", "setting": "[18]", "value": "Active"},
      {"measurement": "Activity", "setting": "[8]", "value": 8.7},
      {"measurement": "Activity", "setting": "[9]", "value": 5.6},
      {"measurement": "Activity", "setting": "[10]", "value": 3},
      {"measurement": "Activity", "setting": "[11]", "value": 4.1},
      {"measurement": "Activity", "setting": "[12]", "value": 3.3},
      {"measurement": "Activity", "setting": "[13]", "value": 2.4},
      {"measurement": "Activity", "setting": "[19]", "value": "Active"},
      {"measurement": "Activity", "setting": "[14]", "value": 2.6},
      {"measurement": "Activity", "setting": "[15]", "value": 3},
      {"measurement": "Activity", "setting": "[16]", "value": 2.2}
    ]},
    {"smiles": "CCCCCCCCCCCCCC[C@@H](O)[C@@H](O)[C@H](CO[C@H]1O[C@H](CO)[C@H](O)[C@H](O)[C@H]1O)NC(=O)CCc1ccc(C(F)(F)F)cc1", "values": [
      {"measurement": "Activity", "setting": "[1]", "value": 2.8},
      {"measurement": "Activity", "setting": "[2]", "value": 2.1},
      {"measurement": "Activity", "setting": "[3]", "value": 1.5},
      {"measurement": "Activity", "setting": "[4]", "value": 1.7},
      {"measurement": "Activity", "setting": "[5]", "value": 2.3},
      {"measurement": "Activity", "setting": "[6]", "value": 1.9},
      {"measurement": "Activity", "setting": "[7]", "value": 1.4},
      {"measurement": "Activity", "setting": "[8]", "value": 3.3},
      {"measurement": "Activity", "setting": "[9]", "value": 3.5},
      {"measurement": "Activity", "setting": "[10]", "value": 2.4},
      {"measurement": "Activity", "setting": "[11]", "value": 1.6},
      {"measurement": "Activity", "setting": "[12]", "value": 1.7},
      {"measurement": "Activity", "setting": "[13]", "value": 1.7},
      {"measurement": "Activity", "setting": "[14]", "value": 2.1},
      {"measurement": "Activity", "setting": "[15]", "value": 3.4},
      {"measurement": "Activity", "setting": "[16]", "value": 2.4}
    ]},
    {"smiles": "CCCCCCCCCCCCCCCCCCCCCCCCCC(=O)N[C@@H](CO[C@@H]1O[C@H](CO)[C@H](O)[C@H](OS(=O)(=O)[O-])[C@H]1O)[C@H](O)[C@H](O)CCCCCCCCCCCCCC.[Na+]", "values": [
      {"measurement": "Activity", "setting": "[1]", "value": 2.2},
      {"measurement": "Activity", "setting": "[2]", "value": 2.4},
      {"measurement": "Activity", "setting": "[3]", "value": 1.6},
      {"measurement": "Activity", "setting": "[4]", "value": 1.5},
      {"measurement": "Activity", "setting": "[5]", "value": 1.9},
      {"measurement": "Activity", "setting": "[6]", "value": 1.8},
      {"measurement": "Activity", "setting": "[7]", "value": 1.5},
      {"measurement": "Activity", "setting": "[8]", "value": 3.7},
      {"measurement": "Activity", "setting": "[9]", "value": 4.1},
      {"measurement": "Activity", "setting": "[10]", "value": 2.9},
      {"measurement": "Activity", "setting": "[11]", "value": 2.3},
      {"measurement": "Activity", "setting": "[12]", "value": 1.6},
      {"measurement": "Activity", "setting": "[13]", "value": 1.8},
      {"measurement": "Activity", "setting": "[14]", "value": 2.2},
      {"measurement": "Activity", "setting": "[15]", "value": 3.2},
      {"measurement": "Activity", "setting": "[16]", "value": 1.9}
    ]}
  ]
}
